According to ChEMBL document CHEMBL3286193, “Discovery of a series of 2,5-diaminopyrimidine covalent irreversible inhibitors of Bruton's tyrosine kinase with in vivo antitumor activity” (J Med Chem, 2014):
pIC50: −log10 of the molar value. The source made the active and inactive calls. No cut-off for these calls is given here.

What was measured:
[1] = target: Mitogen-activated protein kinase 14 (Homo sapiens) (UniProt Q16539); assay: Inhibition of P38-alpha MAPK (unknown origin) at 0.5 uM by [33P]-ATP filter binding assay
In short: (§1)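 Kinase panel of 18 enzymes; inhibition tested at 0.5 μM. Values are means of duplicates.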

[2] = target: Tyrosine-protein kinase Blk (Homo sapiens, UniProt P51451); assay: Inhibition of Blk (unknown origin) after 1 hr by HTRF assay
In short: (§2)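 Recombinant kinases tested by HTRF KinEase protocol. Enzyme preincubated with inhibitor for a fixed 10 min. IC50 values are means of duplicates.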

[3] = target: Tyrosine-protein kinase JAK3 (Homo sapiens, UniProt P52333); assay: Inhibition of Jak3 (unknown origin) after 1 hr by HTRF assay; in short: as §2
[4] = target: Tyrosine-protein kinase TXK (Homo sapiens, UniProt P42681); assay: Inhibition of Rlk (unknown origin) after 1 hr by HTRF assay; in short: as §2
[5] = target: T1, Tyrosine-protein kinase BTK (Homo sapiens, UniProt Q06187); assay: Binding affinity to Btk kinase domain (387 to 659) (unknown origin) assessed as compound-protein covalent adduct formation at 1:3 protein to compound molar ratio at 4 degC after 1 hr by LC-MS analysis
In short: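 Btk kinase domain (residues 387−659, MW 32136) incubated with 3 equiv of compound at 4 °C for 1 h. Mass spectrometry of the intact protein checked for mass peak shift consistent with 1-to-1 protein−compound adducts.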

[6] = target: T1, Tyrosine-protein kinase BTK; assay: Binding affinity to Btk kinase domain (387 to 659) (unknown origin) assessed as compound-protein covalent adduct formation at Cys481 residue at 1:3 protein to compound molar ratio incubated for 3 hrs at 0 degC followed by overnight incubation with trypsin at 37 degC by LC-MS analysis
In short: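 Covalent Btk kinase-domain adduct digested with trypsin. Resulting peptide fragments analyzed by mass spectrometry to locate the modified residue.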

SU-DHL10 = assay: Cytotoxicity against human SU-DHL10 cells assessed as growth inhibition at 1 to 10 uM after 72 hrs by CellTiter-Glo luminescent cell viability assay; format: functional, cell-based
[7] = Cytotoxicity against human Pfeiffer cells assessed as growth inhibition after 72 hrs by CellTiter-Glo luminescent cell viability assay; format: functional; conditions: Homo sapiens, Pfeiffer, 72 h
In short: (§3)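 Lymphoma cells seeded at 5000 cells/well, incubated 24 h, then exposed to compounds for 72 h. Viability read by CellTiter-Glo luminescence. GI50 from dose−response curves, mean of two or three independent experiments in triplicate.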

[8] = Cytotoxicity against human SU-DHL6 cells assessed as growth inhibition after 72 hrs by CellTiter-Glo luminescent cell viability assay; format: functional, SU-DHL-6; conditions: Homo sapiens, SU-DHL-6, 72 h; in short: as §3
[9] = Stability of the compound in FaSSIF assessed as compound remaining at 1 uM measured at 24 hrs by LC-MS analysis; format: ADME; conditions: read-out: Stability
In short: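 Compound solutions in FaSSIF shaken at 350 rpm at 37 °C. Samples taken at 2, 6, 10 and 24 h and quantified by LC−MS as % remaining.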

[10] = Half life in mouse liver microsomes by LC-MS/MS analysis; format: ADME
In short: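 Liver microsomes incubated with compound and NADPH at 37 °C. Samples taken at several time points, centrifuged, and supernatants analyzed by LC−MS/MS. t1/2 and CL calculated by first-order kinetics. Testosterone, propranolol and clozapine served as positive controls.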

[11] = Plasma concentration in CB17 SCID mouse xenografted with human DOHH2 cells at 20 mg/kg, iv qd administered for 14 days measured at 2 hrs post last dose; format: ADME, organism-based, DOHH-2; design: dose 20 mg/kg, route intravenous
In short: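 Same DoHH2 xenograft study in female CB17/SCID mice, tail-vein dosing once daily for 14 days. Plasma compound concentrations determined at 2 and 24 h after the last administration.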

Mus musculus [12] = assay: Toxicity in CB17 SCID mouse xenografted with human DOHH2 cells assessed as body weight fluctuations at 10 mg/kg, iv qd administered for 14 days measured over 14 days of compound treatment; format: organism-based, DOHH-2; design: dose 10 mg/kg, route intravenous; conditions: in vivo, 336 h
In short: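 Female CB17/SCID mice carried subcutaneous DoHH2 xenografts (5 × 10⁶ cells injected), randomised at ~167 mm³ mean tumour volume into four groups (n = 6/group). Compound was given intravenously via the tail vein once daily for 14 consecutive days. Body weights were tracked over time throughout the study.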

Mus musculus [13] = assay: Toxicity in CB17 SCID mouse xenografted with human DOHH2 cells assessed as body weight fluctuations at 20 mg/kg, iv qd administered for 14 days measured over 14 days of compound treatment; format: organism-based, DOHH-2; design: dose 20 mg/kg, route intravenous; conditions: in vivo, 336 h
In short: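 DoHH2 subcutaneous xenograft in female CB17/SCID mice (5 × 10⁶ cells; dosing from ~167 mm³ mean tumor volume; n = 6/group). Daily tail-vein dosing for 14 consecutive days. Body weights followed over time across the study.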

[14] = Binding affinity to glutathione in PBS buffer assessed as glutathione-compound adduct formation at 100 uM at pH 7.4 at 37 degC after 2 hrs
In short: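 Compound (100 μM) incubated with 5 mM glutathione in PBS, pH 7.4, at 37 °C. Checked for GSH−compound adducts after 2 h.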

[15] = target: Tyrosine-protein kinase JAK2 (Homo sapiens) (UniProt O60674); assay: Inhibition of JAK2 (unknown origin) at 0.5 uM by [33P]-ATP filter binding assay; in short: as §1
Tyrosine-protein kinase JAK2 (Homo sapiens), sequence (O60674 whole entry): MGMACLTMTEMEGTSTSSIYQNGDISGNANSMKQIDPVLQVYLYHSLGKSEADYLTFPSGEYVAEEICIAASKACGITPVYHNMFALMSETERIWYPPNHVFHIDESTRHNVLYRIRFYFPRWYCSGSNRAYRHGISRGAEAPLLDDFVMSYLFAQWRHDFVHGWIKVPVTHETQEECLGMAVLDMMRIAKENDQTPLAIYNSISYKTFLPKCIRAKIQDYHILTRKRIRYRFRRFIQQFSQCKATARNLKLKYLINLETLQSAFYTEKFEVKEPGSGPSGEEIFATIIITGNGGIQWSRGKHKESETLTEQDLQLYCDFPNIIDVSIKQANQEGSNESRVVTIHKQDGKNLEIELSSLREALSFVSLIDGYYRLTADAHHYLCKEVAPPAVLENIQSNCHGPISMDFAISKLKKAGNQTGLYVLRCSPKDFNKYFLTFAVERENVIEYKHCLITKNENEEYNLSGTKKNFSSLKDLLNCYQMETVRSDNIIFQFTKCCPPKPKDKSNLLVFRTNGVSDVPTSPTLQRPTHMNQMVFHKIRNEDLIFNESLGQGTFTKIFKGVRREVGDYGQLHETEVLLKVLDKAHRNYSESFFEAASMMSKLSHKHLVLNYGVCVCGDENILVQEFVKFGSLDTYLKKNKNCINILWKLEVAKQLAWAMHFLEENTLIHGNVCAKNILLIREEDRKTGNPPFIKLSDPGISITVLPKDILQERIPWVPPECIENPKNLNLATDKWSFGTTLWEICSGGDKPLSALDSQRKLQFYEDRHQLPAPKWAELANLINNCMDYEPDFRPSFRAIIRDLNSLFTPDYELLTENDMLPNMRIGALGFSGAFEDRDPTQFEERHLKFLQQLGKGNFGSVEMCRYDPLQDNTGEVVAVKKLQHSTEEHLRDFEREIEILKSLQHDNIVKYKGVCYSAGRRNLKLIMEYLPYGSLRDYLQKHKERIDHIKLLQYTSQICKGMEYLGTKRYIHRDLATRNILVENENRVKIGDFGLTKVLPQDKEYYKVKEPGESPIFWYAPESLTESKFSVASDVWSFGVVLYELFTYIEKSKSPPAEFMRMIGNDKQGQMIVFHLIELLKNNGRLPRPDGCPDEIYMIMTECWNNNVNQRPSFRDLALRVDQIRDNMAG

T1 sequence (Q06187 whole entry, the tested form may be a part): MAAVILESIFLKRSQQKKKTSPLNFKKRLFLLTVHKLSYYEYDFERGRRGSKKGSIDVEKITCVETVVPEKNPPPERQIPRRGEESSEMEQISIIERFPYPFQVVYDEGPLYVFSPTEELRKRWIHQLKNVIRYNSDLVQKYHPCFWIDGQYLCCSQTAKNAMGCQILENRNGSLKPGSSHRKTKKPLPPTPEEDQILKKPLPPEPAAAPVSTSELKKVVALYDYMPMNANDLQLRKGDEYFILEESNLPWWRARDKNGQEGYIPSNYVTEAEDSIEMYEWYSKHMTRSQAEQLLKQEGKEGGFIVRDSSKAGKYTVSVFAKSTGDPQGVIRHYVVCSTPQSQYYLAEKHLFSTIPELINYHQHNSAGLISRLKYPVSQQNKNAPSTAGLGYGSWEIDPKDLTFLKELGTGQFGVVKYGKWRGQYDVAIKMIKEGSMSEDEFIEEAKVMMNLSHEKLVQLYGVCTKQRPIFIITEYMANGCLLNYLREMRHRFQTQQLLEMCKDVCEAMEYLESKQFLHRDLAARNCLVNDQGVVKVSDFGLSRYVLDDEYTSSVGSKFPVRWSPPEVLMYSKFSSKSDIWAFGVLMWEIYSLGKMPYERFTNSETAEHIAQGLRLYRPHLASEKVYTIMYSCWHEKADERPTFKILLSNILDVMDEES
Tyrosine-protein kinase JAK3, sequence (P52333 whole entry): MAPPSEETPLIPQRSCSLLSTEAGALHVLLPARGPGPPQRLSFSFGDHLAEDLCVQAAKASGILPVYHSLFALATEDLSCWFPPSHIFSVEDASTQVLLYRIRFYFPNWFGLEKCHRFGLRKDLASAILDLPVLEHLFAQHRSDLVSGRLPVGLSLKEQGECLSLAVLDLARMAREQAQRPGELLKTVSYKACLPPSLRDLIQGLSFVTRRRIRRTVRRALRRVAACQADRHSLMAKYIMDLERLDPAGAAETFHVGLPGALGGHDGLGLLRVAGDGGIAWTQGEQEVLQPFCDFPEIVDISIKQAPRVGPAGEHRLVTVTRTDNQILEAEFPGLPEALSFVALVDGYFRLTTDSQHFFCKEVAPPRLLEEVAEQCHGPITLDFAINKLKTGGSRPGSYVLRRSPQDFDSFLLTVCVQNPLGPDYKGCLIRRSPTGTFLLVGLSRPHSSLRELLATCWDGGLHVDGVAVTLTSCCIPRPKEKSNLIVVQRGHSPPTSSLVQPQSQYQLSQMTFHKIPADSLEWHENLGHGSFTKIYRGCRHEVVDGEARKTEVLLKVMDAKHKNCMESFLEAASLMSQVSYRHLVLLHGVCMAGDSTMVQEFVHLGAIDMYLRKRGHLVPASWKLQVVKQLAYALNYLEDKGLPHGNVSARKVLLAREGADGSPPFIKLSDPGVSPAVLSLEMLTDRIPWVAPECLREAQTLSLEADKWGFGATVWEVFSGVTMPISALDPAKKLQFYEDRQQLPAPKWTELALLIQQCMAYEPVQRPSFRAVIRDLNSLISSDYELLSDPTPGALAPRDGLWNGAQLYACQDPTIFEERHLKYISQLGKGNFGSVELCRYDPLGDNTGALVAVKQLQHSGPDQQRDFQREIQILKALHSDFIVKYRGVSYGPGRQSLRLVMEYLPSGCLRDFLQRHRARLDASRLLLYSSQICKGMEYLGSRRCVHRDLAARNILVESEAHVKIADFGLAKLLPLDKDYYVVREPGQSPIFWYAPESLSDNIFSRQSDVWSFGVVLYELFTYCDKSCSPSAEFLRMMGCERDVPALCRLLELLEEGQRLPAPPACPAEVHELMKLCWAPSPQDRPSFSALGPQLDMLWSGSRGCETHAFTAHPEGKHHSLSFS
Tyrosine-protein kinase TXK, sequence (P42681 whole entry, the tested form may be a part): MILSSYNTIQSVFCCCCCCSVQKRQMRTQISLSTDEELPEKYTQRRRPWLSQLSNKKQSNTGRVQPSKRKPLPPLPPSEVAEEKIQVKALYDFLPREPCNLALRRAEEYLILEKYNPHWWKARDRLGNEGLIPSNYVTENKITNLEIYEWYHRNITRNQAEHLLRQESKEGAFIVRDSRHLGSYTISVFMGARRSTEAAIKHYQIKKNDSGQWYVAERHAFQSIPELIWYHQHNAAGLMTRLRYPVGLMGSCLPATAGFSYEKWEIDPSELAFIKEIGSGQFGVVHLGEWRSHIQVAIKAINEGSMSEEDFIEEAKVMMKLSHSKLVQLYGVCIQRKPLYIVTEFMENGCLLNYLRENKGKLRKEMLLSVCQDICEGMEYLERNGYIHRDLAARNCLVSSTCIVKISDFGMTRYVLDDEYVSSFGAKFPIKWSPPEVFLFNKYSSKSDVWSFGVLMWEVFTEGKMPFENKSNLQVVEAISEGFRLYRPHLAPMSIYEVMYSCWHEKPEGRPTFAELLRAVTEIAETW
Mitogen-activated protein kinase 14 (Homo sapiens), sequence (Q16539 whole entry): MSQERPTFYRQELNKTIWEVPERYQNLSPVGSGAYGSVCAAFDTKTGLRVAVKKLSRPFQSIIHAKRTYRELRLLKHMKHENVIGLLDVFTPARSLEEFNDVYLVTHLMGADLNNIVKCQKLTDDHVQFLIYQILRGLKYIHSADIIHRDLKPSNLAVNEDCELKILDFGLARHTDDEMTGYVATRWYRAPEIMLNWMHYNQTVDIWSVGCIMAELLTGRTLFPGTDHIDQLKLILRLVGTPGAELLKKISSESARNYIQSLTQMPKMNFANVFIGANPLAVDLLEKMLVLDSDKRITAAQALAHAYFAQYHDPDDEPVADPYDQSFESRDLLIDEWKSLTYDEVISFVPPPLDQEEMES
Tyrosine-protein kinase Blk, sequence (P51451 whole entry): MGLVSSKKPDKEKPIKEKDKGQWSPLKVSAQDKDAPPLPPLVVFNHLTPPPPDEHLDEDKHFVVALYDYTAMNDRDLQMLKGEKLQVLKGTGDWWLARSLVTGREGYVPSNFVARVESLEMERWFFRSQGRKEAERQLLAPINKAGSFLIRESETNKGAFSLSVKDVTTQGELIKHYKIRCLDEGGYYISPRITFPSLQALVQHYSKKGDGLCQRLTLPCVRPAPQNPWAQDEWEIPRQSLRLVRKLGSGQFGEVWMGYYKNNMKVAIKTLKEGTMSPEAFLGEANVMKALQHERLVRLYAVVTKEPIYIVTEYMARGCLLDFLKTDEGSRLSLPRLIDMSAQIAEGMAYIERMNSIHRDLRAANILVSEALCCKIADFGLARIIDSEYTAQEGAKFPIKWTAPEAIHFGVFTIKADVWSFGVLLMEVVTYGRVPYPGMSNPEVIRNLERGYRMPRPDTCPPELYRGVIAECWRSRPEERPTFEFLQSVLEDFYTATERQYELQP

- inhibition [1]: Active
- pIC50 [2]: 8.57
- pIC50 [3]: 5.57
- pIC50 [4]: 8.72
- Activity [5]: Active
- Activity [6]: Active
- remaining at 24 h, 1 µM [9]: 94%
- half-life [10]: 38.4 min
- concentration at 2 h [11]: 2100 ng/mL
- Activity [14]: inactive
- inhibition [15]: Active
SMILES: C=CC(=O)Nc1cccc(Nc2ncc(NC(=O)c3cc(NC(=O)c4cccc(C(F)(F)F)c4)ccc3C)cn2)c1
- growth inhibition (GI) (SU-DHL10): Active
- GI50 [7]: 8 nM
- GI50 [8]: 38 nM
- Activity (Mus musculus [12]): Non-toxic
- Activity (Mus musculus [13]): Non-toxic
